We go through 64 molecules from ChEMBL document CHEMBL1143188, “5-Aryl-imidazolin-2-ones as a scaffold for potent antioxidant and memory-improving activity” (Bioorg Med Chem Lett, 2008).

What is called IC50 is the midpoint of a concentration-inhibition curve.

Active and inactive are the calls of the source. No cut-off for these calls is given here.

One series relates to Brain. Briefly: Inhibition of lipid peroxidation in Wistar rat brain homogenates by TBARS assay. The format is functional, tissue-based. In a few lines: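 Male Wistar rat brain homogenate autooxidized at 37 °C for 30 min with or without compound. Lipid peroxidation read by a modified thiobarbituric acid (TBARS) test; IC50 derived.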
For series [1], the system named is Rattus norvegicus. Briefly: Memory improving activity in po dosed rat passive avoidance model assessed as effect on cycloheximide-induced amnesia. The format is functional. As to conditions: read-out: MED. The method, boiled down: (§1)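 Passive avoidance: one day after training, compound (0.1–30 mg/kg) or vehicle given orally 30 min before a retention trial. Read-out was latency to move from the light to the dark room; minimum effective dose (MED) reported.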

Series [2] is described as follows: DPPH radical scavenging activity at 100 uM relative to control. The format is ADME. In a few lines: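 DPPH 100 μM in ethanol; compound added in ethanol to a final 100 μM; optical density read; scavenging expressed as a percentage of the optical density of a control with excess vitamin C.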
Series [3] deals with Rattus norvegicus. Briefly: Toxicity in po dosed rat. Type of series: organism-based. Particulars: in vivo.
Series [4] deals with Rattus norvegicus. In words: Memory improving activity in rat passive avoidance model assessed as effect on cycloheximide-induced amnesia at 0.1 mg/kg, po. Type of series: functional, organism-based. Also noted: dose 0.1 mg/kg. In a few lines:
as §1

In the series with Brain, `CCCCCCCCCCOc1ccc(-c2c(C)[nH]c(=O)n2C2CCCCC2)cc1` displayed an IC50 of 10.5 µM. In addition, the minimal effective dose with Rattus norvegicus [1] is 0.1 mg/kg. As for `CCCCc1ccc(-c2c(C)[nH]c(=O)n2C)cc1`, in the series on Brain, the IC50 worked out at 10.7 µM. Also, the minimal effective dose in the series on Rattus norvegicus [1] was 0.1 mg/kg. Also, the Activity in series [2] is 98%; in the series on Rattus norvegicus [3] it was > 1000 mg/kg. On to `Cc1[nH]c(=O)n(C)c1-c1ccc(Oc2ccccc2)cc1`, for which, in the series on Rattus norvegicus [4], the result was inactive. In addition, 8.1 µM corresponded to half-maximal inhibition with Brain (IC50).

For `CCCCc1ccc(-c2c(C)[nH]c(=O)n2Cc2ccccc2)cc1`, the concentration for half-maximal inhibition (IC50) in the series with Brain is 12.4 µM. The molecule further yielded an Activity in series [2] of 59%. In the series with Brain, `COc1ccc(-c2c(C)[nH]c(=O)n2C2CCCCC2)cc1` came in with an IC50 of 20.4 µM. `CCCCCCCCOc1ccc(-c2c(C)[nH]c(=O)n2C2CCCCC2)cc1`: in the series with Brain, inhibition was half-maximal at 8.5 µM (IC50). Moreover, the minimal effective dose in the series with Rattus norvegicus [1] stood at 30 mg/kg. `CCCCCCCCCCOc1ccc(-c2c(C)[nH]c(=O)n2C)cc1`: the IC50 in the series with Brain is 6.9 µM. In the series on Rattus norvegicus [1], the minimal effective dose came out at 0.1 mg/kg. In the series on Brain, `Cc1ccc(-c2c(C)[nH]c(=O)n2C)cc1` displayed an IC50 of 85.3 µM. In the case of `CCCCCCCCCCCCc1ccc(-c2c(C)[nH]c(=O)n2C)cc1`, the IC50 with Brain amounted to 13 µM. Turning to `CCCCc1ccc(-c2c(C)[nH]c(=O)n2C(C)C)cc1`, 10.7 µM corresponded to half-maximal inhibition in the series with Brain (IC50). Besides, the Activity in series [2] stood at 78%. Turning to `CCCCc1ccc(-c2c(CC)[nH]c(=O)n2C)cc1`, in the series on Brain, half-maximal inhibition (IC50) required 13.9 µM. Regarding `CCCCn1c(-c2ccccc2)c(C)[nH]c1=O`, the IC50 in the series with Brain is > 100 µM. In the case of `CCCCCCCOc1ccc(-c2c(C)[nH]c(=O)n2C2CCCCC2)cc1`, the IC50 in the series on Brain stood at 11.6 µM. The same measure, in the same setting: the value for `CCCc1ccc(-c2c(C)[nH]c(=O)n2C2CCCCC2)cc1` was 13.9 µM. The molecule `Cc1[nH]c(=O)n(C2CCCCC2)c1-c1ccc(Oc2ccccc2)cc1` displayed an IC50 in the series on Brain of 7.9 µM. The minimal effective dose in the series on Rattus norvegicus [1] came out at 0.1 mg/kg. `Cc1[nH]c(=O)n(C)c1-c1ccc(CC(C)C)cc1` came in with an IC50 in the series on Brain of 7.8 µM. For the same molecule, the minimal effective dose in the series on Rattus norvegicus [1] worked out at 30 mg/kg. `Cc1[nH]c(=O)n(C2CCCCC2)c1-c1ccc(C2CCCCC2)cc1` showed an IC50 in the series with Brain of 28.9 µM. As for `CCCCCCCCc1ccc(-c2c(C)[nH]c(=O)n2C2CCCCC2)cc1`, the IC50 with Brain is 10.3 µM. The molecule `COc1ccc(-c2c(C)[nH]c(=O)n2C)cc1` returned an IC50 in the series with Brain of 147 µM. The molecule `CCCCCCCCOc1ccc(-c2c(C)[nH]c(=O)n2C)cc1` came in with an IC50 with Brain of 4 µM. For the same molecule, the minimal effective dose in the series on Rattus norvegicus [1] is 30 mg/kg. As for `CCCCCCCCCCCCCCCCCCc1ccc(-c2c(C)[nH]c(=O)n2C)cc1`, in the series on Brain, the IC50 is > 100 µM.

Turning to `CCCCCOc1ccc(-c2c(C)[nH]c(=O)n2C)cc1`, the outcome in the series with Rattus norvegicus [4] was inactive. The molecule further gave an IC50 in the series on Brain of 4.5 µM.

Take `CCCCOc1ccc(-c2c(C)[nH]c(=O)n2C2CCCCC2)cc1`: in the series with Brain, the IC50 turned out to be 13.9 µM. The same molecule gave an Activity in series [2] of 88%. Turning to `Cc1[nH]c(=O)n(C2CCCCC2)c1-c1cccc(OC(C)C)c1`, the IC50 with Brain was found to be 10.4 µM.

Molecule `CCCCCCCCc1ccc(-c2c(C)[nH]c(=O)n2C)cc1` gave an IC50 with Brain of 19.4 µM. Turning to `CCCCCCCCCCc1ccc(-c2c(C)[nH]c(=O)n2C2CCCCC2)cc1`, the midpoint of inhibition in the series on Brain, the IC50, lay at 27 µM. For `CCCCCCCCCCCCOc1ccc(-c2c(C)[nH]c(=O)n2C)cc1`, in the series with Brain, inhibition was half-maximal at 9.7 µM (IC50). Further, the minimal effective dose in the series on Rattus norvegicus [1] amounted to 0.1 mg/kg. `Cc1[nH]c(=O)n(C2CCCCC2)c1-c1ccccc1` had an IC50 in the series with Brain of 47.6 µM. Consider `CCCCCc1ccc(-c2c(C)[nH]c(=O)n2C)cc1`, for which half-maximal inhibition with Brain (IC50) was put at 5.9 µM.

As for `CCCCCCCCCCCCc1ccc(-c2c(C)[nH]c(=O)n2C2CCCCC2)cc1`, the IC50 in the series with Brain was > 100 µM. On the same count and under the same terms, the value for `CCCCc1ccc(-c2c(C)[nH]c(=O)n2CCCC)cc1` was 12 µM. Take `Cc1[nH]c(=O)n(C2CCCCC2)c1-c1ccc(OCc2ccccc2)cc1`: the IC50 in the series on Brain turned out to be 8.3 µM. In addition, in the series on Rattus norvegicus [1], the minimal effective dose is 0.1 mg/kg. Molecule `CCCCCCCCCCCCCCc1ccc(-c2c(C)[nH]c(=O)n2C)cc1` gave an IC50 with Brain of 43.8 µM.

For the molecule `CCCCCCCCCCCCCCCCCCc1ccc(-c2c(C)[nH]c(=O)n2C2CCCCC2)cc1`, the IC50 in the series with Brain was > 100 µM.

Consider `Cc1[nH]c(=O)n(C)c1-c1ccc(C2CCCCC2)cc1`, for which half-maximal inhibition with Brain (IC50) required 10 µM. Moreover, in the series with Rattus norvegicus [1], the minimal effective dose is 0.1 mg/kg. For the same molecule, the Activity in the series with Rattus norvegicus [3] is > 1000 mg/kg.

As for `Cc1[nH]c(=O)n(C)c1-c1ccc(OC(C)C)cc1`, in the series with Brain, half-maximal inhibition (IC50) required 20.4 µM.

Take `CCCCCCCc1ccc(-c2c(C)[nH]c(=O)n2C)cc1`: the IC50 in the series with Brain came out at 8.4 µM. For the same molecule, the minimal effective dose with Rattus norvegicus [1] is 30 mg/kg. With `Cc1[nH]c(=O)n(C2CCCCC2)c1-c1ccc(CC(C)C)cc1`, it took 10.9 µM to reach half-maximal inhibition with Brain (IC50). This lies in the double-digit micromolar range. The same measure, in the same setting: next, `CCCCCCCc1ccc(-c2c(C)[nH]c(=O)n2C2CCCCC2)cc1`: 8.7 µM; `CCCCCCCCCCCCCCCCCCOc1ccc(-c2c(C)[nH]c(=O)n2C)cc1`: > 100 µM. In turn, `CCCCCCCCCCc1ccc(-c2c(C)[nH]c(=O)n2C)cc1` returned an IC50 in the series on Brain of 7.9 µM. Moreover, the minimal effective dose in the series on Rattus norvegicus [1] is 0.3 mg/kg. As to `Cc1[nH]c(=O)n(C2CCCCC2)c1-c1ccc(OC(C)C)cc1`, the IC50 with Brain came out at 13 µM.

With `CCCCCCCOc1ccc(-c2c(C)[nH]c(=O)n2C)cc1`, the result with Rattus norvegicus [4] was inactive. The molecule further came in with an IC50 in the series with Brain of 5.7 µM. Regarding `CCCCCCc1ccc(-c2c(C)[nH]c(=O)n2C2CCCCC2)cc1`, in the series with Brain, the IC50 was found to be 13.7 µM. This lies in the double-digit micromolar range.

For the molecule `CCCCCOc1ccc(-c2c(C)[nH]c(=O)n2C2CCCCC2)cc1`, the result in the series on Rattus norvegicus [4] was inactive. For the same molecule, the IC50 in the series on Brain was determined as 9.1 µM. As for `Cc1[nH]c(=O)n(C2CCCCC2)c1-c1ccccc1OC(C)C`, it took 21.5 µM to reach half-maximal inhibition in the series with Brain (IC50). In other words, the double-digit micromolar range. Consider `CCCCCCOc1ccc(-c2c(C)[nH]c(=O)n2C)cc1`, for which the result with Rattus norvegicus [4] was inactive. The molecule further came in with an IC50 in the series with Brain of 7.3 µM.

In the case of `CCCCCCCCCCCCCCCCCCOc1ccc(-c2c(C)[nH]c(=O)n2C2CCCCC2)cc1`, the IC50 in the series with Brain was > 100 µM.

Regarding `CCCCc1ccc(-c2c(C)[nH]c(=O)n2C2CCCCC2)cc1`, the IC50 with Brain came out at 27.1 µM. This counts as double-digit micromolar.

In the series with Brain, `CCCCCCCCCCCCOc1ccc(-c2c(C)[nH]c(=O)n2C2CCCCC2)cc1` had an IC50 of 52.4 µM. The molecule `CCCCCc1ccc(-c2c(C)[nH]c(=O)n2C2CCCCC2)cc1` came in with an IC50 with Brain of 10.6 µM. For `Cc1[nH]c(=O)n(C2CCCCC2)c1-c1ccc(OCCC(C)C)cc1`, the outcome in the series with Rattus norvegicus [4] was inactive. The molecule also showed an IC50 with Brain of 7.2 µM.

The molecule `Cc1[nH]c(=O)n(C)c1-c1ccc(C(C)(C)C)cc1` gave an IC50 in the series on Brain of 8.4 µM.

In the case of `Cc1[nH]c(=O)n(C)c1-c1ccc(OCc2ccccc2)cc1`, the outcome in the series with Rattus norvegicus [4] was inactive. Also, half-maximal inhibition in the series with Brain (IC50) was put at 6.7 µM.

With `CCCCOc1ccc(-c2c(C)[nH]c(=O)n2C)cc1`, in the series with Brain, the IC50 came out at 5.1 µM. The minimal effective dose with Rattus norvegicus [1] amounted to 0.3 mg/kg. For `CCCCc1ccc(-c2c(C)[nH]c(=O)n2-c2ccccc2)cc1`, in the series with Brain, the IC50 is 16.6 µM. In the case of `CCCCCCc1ccc(-c2c(C)[nH]c(=O)n2C)cc1`, the IC50 in the series with Brain amounted to 9 µM. Moreover, the minimal effective dose with Rattus norvegicus [1] worked out at 0.3 mg/kg. For `Cc1[nH]c(=O)n(C2CCCCC2)c1-c1ccc(-c2ccccc2)cc1`, the IC50 in the series with Brain is 10.9 µM. Also, the minimal effective dose with Rattus norvegicus [1] came to 0.1 mg/kg. Consider `CCCCCCOc1ccc(-c2c(C)[nH]c(=O)n2C2CCCCC2)cc1`, for which the outcome in the series on Rattus norvegicus [4] was inactive. For the same molecule, it took 8.5 µM to reach half-maximal inhibition in the series on Brain (IC50). As for `CCCCCCCCCCCCCCc1ccc(-c2c(C)[nH]c(=O)n2C2CCCCC2)cc1`, in the series on Brain, the IC50 is > 100 µM. Consider `Cc1[nH]c(=O)n(C)c1-c1ccc(OCCC(C)C)cc1`, for which the outcome with Rattus norvegicus [4] was inactive. Also, half-maximal inhibition in the series on Brain (IC50) was put at 6.6 µM. In the series with Brain, `Cc1[nH]c(=O)n(C)c1-c1ccc(-c2ccccc2)cc1` displayed an IC50 of 6.3 µM. The minimal effective dose in the series on Rattus norvegicus [1] was determined as 0.3 mg/kg. The Activity in the series on Rattus norvegicus [3] is > 1000 mg/kg. As for `Cc1[nH]c(=O)n(C)c1-c1ccccc1`, the IC50 in the series with Brain was > 100 µM.

Regarding `CCCc1ccc(-c2c(C)[nH]c(=O)n2C)cc1`, in the series on Brain, half-maximal inhibition (IC50) required 21.5 µM.
